Legend:
[1] = Lipophilicity, log D of the compound at pH 7.4; type: physicochemical; settings: buffer
[2] = target: T1, Melanin-concentrating hormone receptor 1 (Homo sapiens, UniProt Q99705); assay: Antagonist activity at human MCHR1 expressed in CHO cells assessed as inhibition of MCH-stimulated arachidonic acid release after 45 mins by liquid scintillation counting; type: functional, cell-based
[3] = target: Voltage-gated inwardly rectifying potassium channel KCNH2 (Homo sapiens, UniProt Q12809); assay: Inhibition of human ERG expressed in HMZ/CHO.8B4 cells assessed as inhibition of Rb+ efflux at 30 uM after 30 mins by flame atomic absorption spectrometer analysis relative to astemizole; type: cell-based; settings: 0.5 h
Sequence of Voltage-gated inwardly rectifying potassium channel KCNH2 (Q12809 whole entry): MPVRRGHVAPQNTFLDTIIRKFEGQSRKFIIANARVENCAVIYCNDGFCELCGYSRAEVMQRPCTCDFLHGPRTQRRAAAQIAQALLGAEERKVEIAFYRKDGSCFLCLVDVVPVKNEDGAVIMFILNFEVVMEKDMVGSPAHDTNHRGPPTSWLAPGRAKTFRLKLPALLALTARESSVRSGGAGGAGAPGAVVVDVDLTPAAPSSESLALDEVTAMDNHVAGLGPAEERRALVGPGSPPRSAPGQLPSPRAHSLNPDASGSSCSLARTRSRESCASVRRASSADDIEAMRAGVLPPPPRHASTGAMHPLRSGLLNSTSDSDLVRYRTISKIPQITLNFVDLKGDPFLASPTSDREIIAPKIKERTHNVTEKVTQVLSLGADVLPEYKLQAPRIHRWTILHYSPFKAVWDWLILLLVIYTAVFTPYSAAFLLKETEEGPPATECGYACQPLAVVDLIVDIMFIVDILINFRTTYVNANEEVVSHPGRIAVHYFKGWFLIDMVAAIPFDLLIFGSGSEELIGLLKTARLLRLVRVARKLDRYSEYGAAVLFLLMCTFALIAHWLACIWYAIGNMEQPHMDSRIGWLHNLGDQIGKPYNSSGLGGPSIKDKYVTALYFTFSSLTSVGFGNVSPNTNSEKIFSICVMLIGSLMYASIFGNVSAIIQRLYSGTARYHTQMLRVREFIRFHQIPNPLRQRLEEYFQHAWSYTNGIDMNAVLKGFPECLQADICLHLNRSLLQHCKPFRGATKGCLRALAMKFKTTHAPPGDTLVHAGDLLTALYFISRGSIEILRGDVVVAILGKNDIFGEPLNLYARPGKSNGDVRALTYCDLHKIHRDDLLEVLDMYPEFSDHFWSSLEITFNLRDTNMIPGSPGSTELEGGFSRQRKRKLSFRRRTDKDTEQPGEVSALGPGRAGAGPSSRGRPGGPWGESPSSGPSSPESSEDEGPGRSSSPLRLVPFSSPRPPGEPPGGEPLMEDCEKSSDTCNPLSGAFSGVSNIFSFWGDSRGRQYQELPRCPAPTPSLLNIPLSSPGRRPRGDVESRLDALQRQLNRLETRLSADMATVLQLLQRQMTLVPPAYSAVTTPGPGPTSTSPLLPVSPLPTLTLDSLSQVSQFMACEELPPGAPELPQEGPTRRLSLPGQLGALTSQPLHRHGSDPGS
Summary of the method: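 HMZ/CHO.8B4 cells stably expressing hERG, 4 × 10⁴ cells/well, 24 h on collagen, Rb-loaded 3 h at 37 °C (5.4 mM RbCl, pH 7.4). Compound added for 30 min (n = 7), then 5 min stimulation with 50 mM KCl. Supernatant and lysate Rb⁺ read by flame atomic absorption. Fractional efflux normalized to background and maximum; astemizole as 0, vehicle as 1.0.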

[4] = target: T1, Melanin-concentrating hormone receptor 1; assay: Displacement of [125I]MCH from human MCHR1 expressed in CHO cells after 60 mins by liquid scintillation counting; type: cell-based
Summary of the method: (§1)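 Membrane homogenates from CHO cells stably expressing human or rat MCHR1 in 25 mM Tris-HCl pH 7.5 with EDTA, BSA and protease inhibitors. Membrane protein 2 μg/mL (human) or 4 μg/mL (rat). Nonspecific binding defined with 0.3 μM MCH(1–19). Filter radioactivity counted. IC50 from one experiment in duplicate.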

[5] = target: Melanin-concentrating hormone receptor 1 (Rattus norvegicus, UniProt P97639); assay: Displacement of [125I]MCH from rat MCHR1 expressed in CHO cells after 60 mins by liquid scintillation counting; type: cell-based; summary of the method: as §1
Sequence of Melanin-concentrating hormone receptor 1 (Rattus norvegicus, UniProt P97639) (P97639 whole entry): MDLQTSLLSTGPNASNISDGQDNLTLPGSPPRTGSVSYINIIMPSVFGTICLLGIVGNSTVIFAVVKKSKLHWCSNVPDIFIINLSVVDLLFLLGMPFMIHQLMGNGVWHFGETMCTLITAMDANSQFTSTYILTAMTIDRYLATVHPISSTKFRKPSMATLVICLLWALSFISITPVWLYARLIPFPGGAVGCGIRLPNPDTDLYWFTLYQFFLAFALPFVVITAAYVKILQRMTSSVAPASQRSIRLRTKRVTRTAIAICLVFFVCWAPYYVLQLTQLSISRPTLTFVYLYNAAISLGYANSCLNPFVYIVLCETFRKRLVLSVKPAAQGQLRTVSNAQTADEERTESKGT

hERG (KCNH2) = hERG (KCNH2) (Homo sapiens, UniProt Q12809); assay: Inhibition of human ERG expressed in HMZ/CHO.8B4 cells at 10 uM by patch clamp assay; type: cell-based; settings: HMZ/CHO.8B4 cells expressing human ERG
Sequence of hERG (KCNH2) (Q12809 whole entry): as the sequence (Q12809 whole entry) above

[6] = Total clearance in Sprague-Dawley rat plasma at 1 mg/kg, iv; type: ADME, organism-based; parameters: dose 1 mg/kg, route intravenous
Summary of the method: (§2)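 Male Sprague-Dawley rats, 8 weeks old, given intravenous dose.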

[7] = Cmax in Sprague-Dawley rat plasma at 3 mg/kg, po; type: ADME, organism-based; parameters: dose 3 mg/kg, route oral
Summary of the method: (§3)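 Male Sprague-Dawley rats, 8 weeks old, given oral dose.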

[8] = Volume of distribution at steady state in Sprague-Dawley rat at 1 mg/kg, iv; type: ADME, organism-based; parameters: dose 1 mg/kg, route intravenous; settings: in vivo, read-out: Vdss; summary of the method: as §2
[9] = Bioavailability in Sprague-Dawley rat; type: ADME, organism-based; settings: in vivo
Rattus norvegicus = assay: Antiobesity activity in po dosed diet induced obese F344 rat model assessed as inhibition of food intake administered qd for 2 days; type: functional, organism-based
Summary of the method: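 Male F344/Jcl rats, 32 weeks old, on high-fat diet from 5 weeks of age, housed singly on a 7:00–19:00 light cycle, habituated to oral water dosing, grouped by food intake and body weight (n = 6). Dosed orally at 1, 3, 5 or 10 mg/kg in 0.5% methylcellulose (2 mL/kg) at 5:00 p.m. on days 0 and 1. Cumulative intake on days 1 and 2 expressed as ratio to vehicle group; Williams test.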

[10] = Tmax in Sprague-Dawley rat at 3 mg/kg, po; type: ADME, organism-based; parameters: dose 3 mg/kg, route oral; settings: in vivo; summary of the method: as §3
[11] = AUC (0 to 24 hrs) in Sprague-Dawley rat at 3 mg/kg, po; type: ADME, organism-based; parameters: time < 24 hr, dose 3 mg/kg, route oral; settings: plasma; summary of the method: as §3

T1 sequence (Q99705 whole entry): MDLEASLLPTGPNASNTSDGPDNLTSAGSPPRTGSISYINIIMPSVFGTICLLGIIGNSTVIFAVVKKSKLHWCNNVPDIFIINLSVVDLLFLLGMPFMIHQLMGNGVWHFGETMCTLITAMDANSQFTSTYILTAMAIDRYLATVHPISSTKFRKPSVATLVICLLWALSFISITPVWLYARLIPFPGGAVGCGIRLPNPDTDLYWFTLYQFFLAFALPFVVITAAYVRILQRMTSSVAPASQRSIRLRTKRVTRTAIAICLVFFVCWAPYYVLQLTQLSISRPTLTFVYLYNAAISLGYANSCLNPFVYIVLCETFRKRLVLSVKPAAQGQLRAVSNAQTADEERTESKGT

SMILES | logD [1] | IC50 [2] | Ratio [3] | IC50 [4] | IC50 [5] | inhibition at 10 µM (hERG (KCNH2)) | other results
Cc1c(NC(=O)c2ccc(OCC3CC3)cc2)ccc2cc(C(C)N3CCCCCC3)cnc12 (racemic) | 3.91 | 3.4 nM | 0.73 | 2 nM | 5.6 nM |  | 
Cc1c(NC(=O)c2ccc(-c3ccc(F)cc3)cc2)ccc2cc(CN3CCCC3)cnc12 | 2.77 |  | 0.17 |  | 1 nM | 93.8% | 
CC(=O)NCCNC(C)c1cnc2c(C)c(NC(=O)c3ccc(OCC4CC4)cc3)ccc2c1 (racemic) |  |  |  |  |  | 29.3% | 
Cc1c(NC(=O)c2ccc(OCC3CC3)cc2)ccc2cc(CN3CCCC3)cnc12 | 2.77 | 4.3 nM | 0.9 | 1.8 nM | 1.6 nM |  | 
Cc1c(NC(=O)c2ccc(OCC3CC3)cc2)ccc2cc(CN3CCCC3C)cnc12 (racemic) |  |  |  | 2.5 nM | 6.7 nM |  | 
Cc1c(NC(=O)c2ccc(OCC(C)C)cc2)ccc2cc(CN3CCCC3)cnc12 | 3.35 |  | 0.7 | 4.4 nM | 6.7 nM |  | 
CCCCCC(=O)c1ccc(C(=O)Nc2ccc3cc(CN4CCCC4)cnc3c2C)cc1 | 3.5 |  | 0.48 | 170 nM |  |  | 
Cc1c(NC(=O)c2ccc(OCC3CC3)cc2)ccc2cc(C(C)N3CCCC3)cnc12 (racemic) | 3 | 6.4 nM | 1.02 | 1.7 nM | 4.2 nM |  | 
Cc1c(NC(=O)c2ccc(OCC3CC3)cc2)ccc2cc([C@@H](C)N3CCCC3)cnc12 | 2.99 | 2.9 nM | 1.11 | 1.1 nM | 1.9 nM | 88.1% | 
Cc1c(NC(=O)c2ccc(OCC3CC3)cc2)ccc2cc(C(C)NCCO)cnc12 (racemic) |  |  |  |  |  | 84.8% | 
Cc1c(NC(=O)c2ccc(OCC3CC3)cc2)ccc2cc(C(C)NCC(C)(C)O)cnc12 (racemic) | 2.67 | 6.4 nM |  | 1.5 nM | 2.7 nM | 63.3% | 
Cc1c(NC(=O)c2ccc(OCC3CC3)cc2)ccc2cc([C@H](C)N3CCCC3)cnc12 | 2.99 | 4 nM | 0.85 | 3.4 nM | 8 nM |  | 
Cc1c(NC(=O)c2ccc(OCC3CC3)cc2)ccc2cc(C(C)N3CC[C@H](O)C3)cnc12 (mixture of isomers) |  |  |  |  |  | 58.4% | 
CC(=O)NCCN[C@@H](C)c1cnc2c(C)c(NC(=O)c3ccc(OCC4CC4)cc3)ccc2c1 |  |  |  |  |  | 33.3% | 
CC(=O)NCCN[C@H](C)c1cnc2c(C)c(NC(=O)c3ccc(OCC4CC4)cc3)ccc2c1 |  |  |  |  |  | 33.2% | clearance [6]: 11.5 mL/min/kg; Cmax [7]: 274 ng/mL; Vd [8]: 1.21 L/kg; bioavailability [9]: 43%; inhibition (Rattus norvegicus): Dose-dependent effect; Tmax [10]: 4 h; AUC(0-t) at 24 h [11]: 1940 ng·h/mL

From ChEMBL document CHEMBL2057191, “Synthesis, structure-activity relationship, and pharmacological studies of novel melanin-concentrating hormone receptor 1 antagonists 3-aminomethylquinolines: reducing human ether-a-go-go-related gene (hERG) associated liabilities” (J Med Chem, 2012)
